Source: PubChem BioAssay (Broad Institute)
In the library only some 1.9% were active in any assay of this set; here they are far more common.
Cneo AK release = Cryptococcus neoformans cell lysis inducers, primary screen, AK release luminescence, single concentration; AID 651654, 2012; C. neoformans lysis, adenylate kinase release luminescence, 4 h; normalised: neutral wells 0, clomiphene wells 100; 360,000 tested, 0.2% active; lysis activity, % at 15 µM;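 active = mean lysis activity across replicates of at least 80%, whatever share of replicates individually reach that level; inactive = mean lysis activity below 80%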
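read-out = cell lysis signal | test system = log-phase Cryptococcus neoformans yeast cells | input = cells at 5 × 10^6 per mL | medium = fresh YPD growth medium | signal = luminescent adenylate kinase detection reagent | timing = 4 h at 37 °C static, read 1 h later | dosing = single dose | controls = Clomiphene as positive lysis control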
DENV2 CPE = inhibitors of DENV2 cytopathic effect, primary screen, cell-based, plate reader, single concentration; 350,000 tested, 1.7% active; CPE inhibition, % at 9.99 µM; DENV2-infected cells, cytopathic effect rescue; AID 651640, 2012; in the data active = CPE inhibition above about 20%, passing the limit was not always enough; inconclusive = no clear call, values can overlap the other calls; tested in BHK-21 cells
Xi reactivation = activators of inactive X chromosome reactivation, primary screen, imaging, XiGFP fibroblasts, GFP high-content imaging, set 2. XiGFP mouse fibroblasts, % GFP-positive cells imaging, 3 d; cells co-treated with 5-aza-dC sensitizer; scaled so ellipticine positive control = 100%. activation, % at 7.58 µM. 360,000 tested, 0.055% active;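 active = mean normalized replicate activation at least 10% and every replicate at or above 10%; inconclusive = only one of the two criteria met; inactive = mean below 10% and not all replicates reach 10%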
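Assay system: SV40-immortalized XiGFP fibroblast cells, line 68-5-11; buffer or medium: DMEM plus 5-aza-dC sensitizer; compound: one concentration, pinned; timing: compounds 3 days, fix/stain 15 min at room temperature; benchmarks: positive control ellipticine, 6 µM final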
F508del corr = F508del CFTR correction, initial screen, CFBE line, single point | CFBE cells, YFP halide quenching; stimulated with forskolin plus potentiator P3; % fluorescence drop versus neutral controls | activity (quench increase), % at 7.58 µM | 350,000 tested, 0.36% active | AID 720511, 2013;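 active = mean added fluorescence quench of at least 8% versus neutral control, with both replicates also reaching 8%; inconclusive = only one of the mean or replicate conditions met; inactive = mean below 8% and not both replicates reaching 8%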;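 note: cells transiently co-express mutant CFTR-F508del with the halide-sensitive YFP; corrector assay measuring rescue of mutant channel to the surface after 24 h compound exposure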
PGC1a acetyl inh = inhibitors of PGC1a acetylation signal, primary screen, cell-based, U2OS, AlphaScreen, inhibitor mode; AlphaScreen anti-acetyl-lysine; with virally co-expressed GCN5 acetyltransferase; inhibition, % at 15.6 µM; 350,000 tested, 0.17% active; AID 651687, 2012;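 active = every replicate shows inhibition of at least 40%; inconclusive = mean inhibition at least 40% but some replicate below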
FN deposit inh = inhibitors of fibronectin matrix deposition, primary screen, AH1F cells, Alexa488-fibronectin fluorescence, plate reader. 350,000 tested, 0.086% active. inhibition, % at 12.6 µM. AH1F fibroblasts, overnight;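 active = mean inhibition across replicates of 30% or more, regardless of how many single replicates reach that level; inconclusive = mean under 30% yet at least half of replicates reach 30%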
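Material: AH1F fibroblast monolayer depositing Alexa488-labelled fibronectin into matrix / Amount: 10000 AH1F cells per well / Signal: fluorescence 485/525 nm / Medium: DMEM, 2% serum / Compound: single dose, pinned / Incubation: 1 h cell adhesion before compound, then overnight fibronectin incubation / Reagent: Alexa488-FN, 24 nM final / Read-out: inhibition of fibronectin deposition signal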
Each line names hits and unclear results; the compound was inactive in the other large screens; ! = a repeat was not active.

CCCC(=O)Nc1ccc2c(c1)OC[C@H](C)N(C(=O)c1ccccn1)C[C@@H](C)[C@H](OC)CN(C)C2=O	DENV2 CPE 22
COc1ccc(S(=O)(=O)Nc2ccc3c(c2)CC(=O)N([C@H](C)CO)C[C@@H](C)[C@H](CN(C)Cc2ccc(Cl)c(Cl)c2)O3)cc1	DENV2 CPE 38 (no result: FN deposit inh)
C[C@H](CO)N1C[C@H](C)[C@@H](CN(C)C(=O)Nc2ccc3c(c2)OCO3)OCCCC[C@H](C)Oc2ccc(NS(=O)(=O)c3ccc(F)cc3)cc2C1=O	none
O=C(N[C@@H]1CC[C@H](CCNS(=O)(=O)c2cccc(Cl)c2)O[C@H]1CO)c1ccncc1	none
CC(C)C[C@@H](COc1ccccc1)N1CCN(CCc2ccccc2)CCC1=O	DENV2 CPE 101.4 (no result: PGC1a acetyl inh)
Cc1ccc(N(C)c2nc(N)nc(N)c2N=O)cc1	F508del corr 9.9 (no result: Cneo AK release, PGC1a acetyl inh)
CCOC(=O)[C@H]1[C@H]2COc3ccc(Br)cc3[C@H]2N2C(=O)CNC(=O)[C@@]12C	DENV2 CPE 62.3 (no result: PGC1a acetyl inh)
CC(=O)N(C)C[C@@H]1Oc2ncc(-c3ccccc3C)cc2C(=O)N([C@@H](C)CO)C[C@H]1C	none
Cn1ncc(Cl)c1C(=O)N1CCN(c2ccc(F)cc2)CC1	DENV2 CPE 50
CN1c2ccc(Br)cc2[C@@H]2[C@@H](CCN2C(=O)Nc2cc(F)ccc2F)[C@@H]1CO	none
O=C1C(SCCO)=C(SCCO)C(=O)c2ccccc21	Xi reactivation 88, F508del corr 10, FN deposit inh 43
O=C(c1ccc(N2CCN(C(=O)c3ccccc3)CC2)cc1)c1cccc(F)c1	DENV2 CPE 65 (no result: PGC1a acetyl inh)
O=[N+]([O-])c1cc([N+](=O)[O-])c(Oc2ccc(F)cc2)cc1NN1CCCCC1	none
C[C@H](CO)N1C[C@H](C)[C@H](CN(C)C(=O)CCCN(C)C)OCCCC[C@H](C)Oc2ccc(NC(=O)Cc3ccccc3)cc2C1=O	DENV2 CPE 98.2
COCC(=O)Nc1ccc2c(c1)OC[C@H](C)N(C(=O)COC)C[C@H](C)[C@@H](OC)CN(C)C2=O	none (no result: Cneo AK release)
CCC(=O)N1CC(=O)N2[C@@H](CO)[C@H](c3ccc(C#CCc4ccccc4)cc3)[C@@H]2C1	none (no result: Cneo AK release, FN deposit inh)
Cc1cc(C)cc(C(=O)NC(CC(N)=O)c2ccc(N3CCC(Cc4ccccc4)CC3)c([N+](=O)[O-])c2)c1 (stereo not drawn)	DENV2 CPE 123 (no result: PGC1a acetyl inh)
COc1ccc2c3c([nH]c2c1)[C@@H](CO)N(C(=O)c1cccnc1)CC31CCN(C(=O)c2cccnc2)CC1	none (no result: Cneo AK release, FN deposit inh)
O=[N+]([O-])c1cccnc1N1CCN(Cc2ccc3c(c2)OCO3)CC1	DENV2 CPE 34
CCOc1ncccc1C(=O)OCC(=O)N1CCN(S(=O)(=O)c2ccc(Cl)cc2)CC1	none (no result: DENV2 CPE, Xi reactivation, F508del corr)
CCCN1[C@@H]2Cn3c(ccc(-c4ccccc4OC)c3=O)[C@H]1[C@@H](C(=O)NCc1ccccn1)[C@@H]2CO	none (no result: F508del corr, PGC1a acetyl inh, FN deposit inh)
Cc1cc(NC(=O)CCS(=O)(=O)c2nc(-c3ccccc3)cc(C(F)(F)F)n2)no1	PGC1a acetyl inh 89.9 (no result: DENV2 CPE, Xi reactivation, F508del corr, FN deposit inh)
O=C(O)CNC(=O)c1ccc(Sc2ccccc2)c([N+](=O)[O-])c1	none (no result: Cneo AK release, PGC1a acetyl inh)
C[C@@H]1CCCCO[C@@H](CN(C)S(=O)(=O)c2ccc(F)cc2)[C@H](C)CN([C@H](C)CO)C(=O)c2cc(NC(=O)Nc3ccc4c(c3)OCO4)ccc2O1	DENV2 CPE 24
Cc1noc(C)c1S(=O)(=O)Nc1ccc2c(c1)CC(=O)N([C@@H](C)CO)C[C@@H](C)[C@@H](CN(C)S(=O)(=O)c1cccs1)O2	Cneo AK release 106
CO[C@@H]1CN(C)C(=O)c2ccc(NC(=O)C3CCCC3)cc2OC[C@H](C)N(C)C[C@@H]1C	none (no result: PGC1a acetyl inh)
C[C@@H]1CN([C@H](C)CO)C(=O)c2cc(NS(=O)(=O)c3cccs3)ccc2O[C@@H](C)CCCCO[C@@H]1CN(C)Cc1ccc2c(c1)OCO2	none (no result: FN deposit inh)
CCOc1ccc2[nH]c3ncccc3c(=O)c2c1	DENV2 CPE 30.2 (no result: Cneo AK release, PGC1a acetyl inh)
CC(=O)N1[C@H](CO)[C@H](c2ccccc2)[C@@H]1CNC(=O)c1ccncc1	none (no result: Cneo AK release)
C[C@@H]1CN([C@@H](C)CO)S(=O)(=O)c2ccc(C#Cc3ccccc3F)cc2O[C@@H]1CN(C)C(=O)c1ccc2c(c1)OCO2	none (no result: FN deposit inh)
Cc1nn(C)c(C)c1N1C(=O)c2cccc3c(N)ccc(c23)C1=O	none (no result: DENV2 CPE, F508del corr)
CCCCCC[n+]1ccccc1/C=C/c1ccc(N(C)C)cc1	Xi reactivation 16.3 (no result: PGC1a acetyl inh)
Cc1ccc(S(=O)(=O)Nc2cccc3c2O[C@@H](CN(C)C(=O)Nc2ccc4c(c2)OCO4)[C@@H](C)CN([C@H](C)CO)C3=O)cc1	DENV2 CPE 22 (no result: FN deposit inh)
COc1cc(C(O)CO)ccc1O (stereo not drawn)	none
CO[C@H]1CN(C)C(=O)c2cc(NC(=O)c3cccc(F)c3)ccc2OC[C@@H](C)NC[C@@H]1C	DENV2 CPE inconclusive
O=C(N/N=C/c1c(O)ccc2ccccc12)C(=O)N1CCCC1	F508del corr 12.9
CCCCN1C(=O)C(CC(=O)NC2CCCC2)CC(C(=O)N(CC)CC)=C1C (stereo not drawn)	none
CCCc1cc(=O)oc2c(C)c(OS(C)(=O)=O)ccc12	none (no result: DENV2 CPE, Xi reactivation, F508del corr, PGC1a acetyl inh, FN deposit inh)
COc1ccc(CCN2C(=O)CSCC2(C)C(=O)Nc2ccc3c(c2)OCCO3)cc1OC (stereo not drawn)	DENV2 CPE 21 (no result: Cneo AK release, PGC1a acetyl inh)
O=S(=O)(c1ccc(F)cc1)N1CC[C@@H]2[C@H]1c1cc(-c3ccc(F)cc3)ccc1N[C@@H]2CO	DENV2 CPE 86
O=C(NCC1CCCCC1)[C@@H]1N[C@@H]2c3ccc(C4=CCCC4)c(=O)n3C[C@@H]2[C@H]1CO	none (no result: PGC1a acetyl inh, FN deposit inh)
CCNC(=O)C[C@H]1CC[C@@H]2[C@@H](COc3ccc(NC(=O)c4ccc(F)c(F)c4)cc3C(=O)N2C)O1	none
Cc1cccc(S(=O)(=O)N2CC[C@@H]3[C@H]2c2cc(-c4ccc(C#N)cc4)ccc2N(C)[C@H]3CO)c1	none
O=C(/C=C/c1ccc(F)cc1)NNC(=O)CCN1CCN(Cc2ccccc2)CC1	PGC1a acetyl inh 52 (no result: Cneo AK release)
CC(C)c1cn(CC[C@@H]2CC[C@@H](NS(=O)(=O)Cc3ccccc3)[C@H](CO)O2)nn1	none
CCOC(=O)CSc1[nH]c2cc(OC)ccc2c1[N+](=O)[O-]	DENV2 CPE 24 (no result: Cneo AK release)
